The values that follow come from ChEMBL document CHEMBL5107948, “Activity-based protein profiling reveals deubiquitinase and aldehyde dehydrogenase targets of a cyanopyrrolidine probe” (RSC Med Chem, 2021).

Structures are written as SMILES. The source made the active and inactive calls. No cut-off for these calls is given here. A value given as a limit tells only on which side of the number the result lay.

Test [1] deals with 4-trimethylaminobutyraldehyde dehydrogenase (Homo sapiens) (UniProt P49189). As to the kind of experiment: Inhibition of ALDH9A1 in human HEK293 cells at 130 to 2000 nM in presence of ABP MT16-205 by Competitive pulldown based immunoblotting analysis. It is filed as cell-based. Particulars: dose 130-2000 nM, DDE = dose-dependent effect. A digest of the protocol: (§1)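 Lysates AzTB-clicked, streptavidin bead pulldown (2 h RT), boiled elution, SDS-PAGE. Target detected by immunoblot: 3% BSA/TBS-T block, primary antibody 1.5 h RT or overnight at 4 °C, HRP secondary, chemiluminescence.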
4-trimethylaminobutyraldehyde dehydrogenase (Homo sapiens), sequence (P49189 whole entry): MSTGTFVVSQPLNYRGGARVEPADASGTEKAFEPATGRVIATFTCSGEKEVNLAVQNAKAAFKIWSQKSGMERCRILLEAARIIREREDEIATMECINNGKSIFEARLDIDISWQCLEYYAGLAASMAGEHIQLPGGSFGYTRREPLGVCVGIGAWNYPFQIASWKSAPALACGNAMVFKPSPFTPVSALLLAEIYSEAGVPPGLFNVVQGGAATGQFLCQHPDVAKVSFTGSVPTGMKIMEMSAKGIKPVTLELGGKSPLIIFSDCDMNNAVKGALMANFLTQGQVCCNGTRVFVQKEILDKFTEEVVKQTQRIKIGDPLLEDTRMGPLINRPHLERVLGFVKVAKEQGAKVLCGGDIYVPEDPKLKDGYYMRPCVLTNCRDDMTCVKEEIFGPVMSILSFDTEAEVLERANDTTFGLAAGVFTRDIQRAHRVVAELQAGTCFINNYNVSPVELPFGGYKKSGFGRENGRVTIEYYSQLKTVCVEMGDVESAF

The target of test [2] is Ubiquitin carboxyl-terminal hydrolase isozyme L1 (Homo sapiens) (UniProt P09936). As to the kind of experiment: Inhibition of GST-tagged recombinant UCHL1 (unknown origin) using Ub-Lys-TAMRA as substrate at 1 uM incubated for 30 mins by fluorescence polarization assay. A digest of the protocol:
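Recombinant DUB (UCHL1 or UCHL3 at 5 nM) preincubated 30 min RT with 8-point compound dilutions in Tris pH 7.5/NaCl or Tris pH 7.5 buffer with Tween-20, BSA and 5 mM BME. Ub-Lys-TAMRA (50 nM) added; fluorescence polarization (Ex 540/Em 590 nm) read at once and after 2 h RT. Triplicate; four-parameter IC50.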
On the technique in general: Fluorescence polarisation rises when a labelled molecule tumbles more slowly, as on binding a larger partner.

In test [3] the target is T1, Ubiquitin carboxyl-terminal hydrolase BAP1 (Homo sapiens) (UniProt Q92560).
T1 sequence (whole entry): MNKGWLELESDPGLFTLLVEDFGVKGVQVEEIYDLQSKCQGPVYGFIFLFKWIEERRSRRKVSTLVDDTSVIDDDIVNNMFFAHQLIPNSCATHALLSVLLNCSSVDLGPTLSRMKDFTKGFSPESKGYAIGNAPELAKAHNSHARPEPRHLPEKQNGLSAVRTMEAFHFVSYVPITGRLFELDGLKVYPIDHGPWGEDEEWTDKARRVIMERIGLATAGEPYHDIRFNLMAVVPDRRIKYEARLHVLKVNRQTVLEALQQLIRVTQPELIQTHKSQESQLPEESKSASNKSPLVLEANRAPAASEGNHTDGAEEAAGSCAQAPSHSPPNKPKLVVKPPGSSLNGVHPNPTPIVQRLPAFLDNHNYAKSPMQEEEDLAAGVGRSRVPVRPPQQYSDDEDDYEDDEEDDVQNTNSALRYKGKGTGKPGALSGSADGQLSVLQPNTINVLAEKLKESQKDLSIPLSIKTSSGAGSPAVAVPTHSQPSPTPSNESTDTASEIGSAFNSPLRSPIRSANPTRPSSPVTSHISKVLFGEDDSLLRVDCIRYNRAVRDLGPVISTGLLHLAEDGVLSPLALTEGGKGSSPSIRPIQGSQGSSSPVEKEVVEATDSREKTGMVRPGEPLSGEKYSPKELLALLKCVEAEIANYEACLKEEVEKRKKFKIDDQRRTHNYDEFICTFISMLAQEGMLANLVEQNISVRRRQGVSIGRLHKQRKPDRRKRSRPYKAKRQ
As to the kind of experiment: Inhibition of BAP1 in human HEK293 cells using HA-Ub-VME as substrate at 0.1 to 10 uM incubated for 1 hr by immunoblotting analysis. Particulars: dose 0.1-10 µM. In kind it is cell-based. In short, it runs like this:
(§2)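 Near-confluent HEK293 cells treated with compound in medium for 1 h at 37 °C, lysed in Tris/NP-40/CHAPS buffer with benzonase. Lysate (20 µg) reacted with HA-Ahx-Ahx-Ub-VME (0.5 µg) 15 min at room temperature, boiled 5 min at 95 °C in SDS loading buffer with BME, SDS-PAGE and immunoblot.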
(In general: A western blot detects proteins with antibodies after separation by electrophoresis.)

Test [4] concerns the target Ubiquitin carboxyl-terminal hydrolase isozyme L1 (Homo sapiens) (UniProt P09936). The test is described as follows: Binding affinity to UCHL1 in human HEK293 cells at 130 to 500 nM in presence of ABP MT16-205 by LFQ-NanoLC-MS/MS analysis. To be noted: dose 130-500 nM, DDE = dose-dependent effect. In kind it is cell-based. In short, it runs like this: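 Competition format: HEK293 cells pre-treated 1 h with competitor or DMSO, then exposed to ABP MT16-205. Lysis in PBS/Triton/SDS buffer, AzRB click ligation, NeutrAvidin pulldown, on-bead TCEP/chloroacetamide treatment and overnight tryptic digestion. Label-free LC-MS/MS; two-sample t-test versus control (n=3, permutation FDR 0.01, S0=1).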

The target is the same in test [5]. The test is described as follows: Inhibition of UCHL1 in human HEK293 cells at 130 to 2000 nM in presence of ABP MT16-205 by Competitive pulldown based immunoblotting analysis. To be noted: dose 130-2000 nM, DDE = dose-dependent effect. It is filed as cell-based. A digest of the protocol:
as §1

In test [6] the target is T2, Ubiquitin carboxyl-terminal hydrolase isozyme L3 (Homo sapiens) (UniProt P15374).
T2 sequence (whole entry): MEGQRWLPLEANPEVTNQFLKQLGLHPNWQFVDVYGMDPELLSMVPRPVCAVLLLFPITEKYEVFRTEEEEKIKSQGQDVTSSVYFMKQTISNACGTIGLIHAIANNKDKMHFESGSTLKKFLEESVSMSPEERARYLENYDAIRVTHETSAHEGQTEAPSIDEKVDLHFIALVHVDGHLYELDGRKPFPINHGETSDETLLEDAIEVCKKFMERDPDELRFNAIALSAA
As to the kind of experiment: Inhibition of UCHL3 in human HEK293 cells using HA-Ub-VME as substrate at 0.1 to 10 uM incubated for 1 hr by immunoblotting analysis. It is filed as cell-based. Particulars: dose 0.1-10 µM. In short, it runs like this:
as §2

The target in test [7] is Ubiquitin carboxyl-terminal hydrolase isozyme L1 (Homo sapiens) (UniProt P09936). As to the kind of experiment: Binding affinity to UCHL1 in human HEK293 cells at 31 nM by TAMRA labelled pulldown based In-gel fluorescence analysis. It is filed as cell-based. A digest of the protocol: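 HEK293 cells treated with ABP; lysate (150 µg) CuAAC-ligated to AzTB, precipitated, resuspended. 100 µg incubated with streptavidin magnetic beads 2 h RT, washed with 0.2% SDS/PBS, eluted by boiling 10 min at 95 °C. Eluates run on SDS-PAGE and read by TAMRA in-gel fluorescence or by immunoblot on nitrocellulose with HRP chemiluminescence.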
Ubiquitin carboxyl-terminal hydrolase isozyme L1 (Homo sapiens), sequence (P09936 whole entry, looked up): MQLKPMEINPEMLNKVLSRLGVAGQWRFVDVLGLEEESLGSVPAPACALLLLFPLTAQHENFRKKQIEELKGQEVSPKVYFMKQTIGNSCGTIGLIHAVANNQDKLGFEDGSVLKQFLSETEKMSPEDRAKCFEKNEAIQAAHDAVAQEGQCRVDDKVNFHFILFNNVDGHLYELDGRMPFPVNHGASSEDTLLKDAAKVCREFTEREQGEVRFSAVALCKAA

Test [8] has the same target. The test is described as follows: Inhibition of UCHL1 in human HEK293 cells assessed as reduction in UCHL1-Ub level using HA-Ub-VME as substrate at 0.001 to 30 uM incubated for 1 hr by immunoblotting analysis. It is filed as cell-based. Particulars: dose 0.001-30 µM. In short, it runs like this:
as §2

The target of test [9] is Aldehyde dehydrogenase family 3 member A2 (Homo sapiens) (UniProt P51648). The test is described as follows: Binding affinity to ALDH3A2 in human HEK293 cells assessed as fold change at 130 nM incubated for 3 to 6 hrs by LFQ-chemical proteomics analysis. In kind it is cell-based. Particulars: time 3-6 hrs. A digest of the protocol:
(§3)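 HEK293 cells exposed to alkyne ABP or DMSO for 3, 6 or 18 h, washed, lysed in PBS/1% Triton X-100/0.1% SDS. Lysates (400 µg, biological triplicates) CuAAC-ligated to AzRB (100 µM, CuSO4 1 mM, TCEP 1 mM, TBTA 100 µM, 1 h RT). NeutrAvidin enrichment, on-bead TCEP/CAA reduction-alkylation, overnight trypsin digest at 37 °C, LC-MS/MS label-free quantification. Two-sample t-test against DMSO (n=3, permutation FDR 0.01, S0=1).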

Test [10] addresses Ubiquitin carboxyl-terminal hydrolase isozyme L1 (Homo sapiens) (UniProt P09936). As to the kind of experiment: Binding affinity to UCHL1 in human HEK293 cells assessed as fold change at 130 nM incubated for 3 to 6 hrs by LFQ-chemical proteomics analysis. It is filed as cell-based. Particulars: time 3-6 hrs. In short, it runs like this: as §3
In a further test the test system is HEK293. The test is described as follows: Binding affinity to ALDH in human HEK293 cells assessed as fold change at 30 nM incubated for 3 to 18 hrs by LFQ-chemical proteomics analysis. It is filed as cell-based. To be noted: time 3-18 hrs. A digest of the protocol: as §3

Aldehyde dehydrogenase family 3 member A2 (Homo sapiens), sequence (P51648 whole entry): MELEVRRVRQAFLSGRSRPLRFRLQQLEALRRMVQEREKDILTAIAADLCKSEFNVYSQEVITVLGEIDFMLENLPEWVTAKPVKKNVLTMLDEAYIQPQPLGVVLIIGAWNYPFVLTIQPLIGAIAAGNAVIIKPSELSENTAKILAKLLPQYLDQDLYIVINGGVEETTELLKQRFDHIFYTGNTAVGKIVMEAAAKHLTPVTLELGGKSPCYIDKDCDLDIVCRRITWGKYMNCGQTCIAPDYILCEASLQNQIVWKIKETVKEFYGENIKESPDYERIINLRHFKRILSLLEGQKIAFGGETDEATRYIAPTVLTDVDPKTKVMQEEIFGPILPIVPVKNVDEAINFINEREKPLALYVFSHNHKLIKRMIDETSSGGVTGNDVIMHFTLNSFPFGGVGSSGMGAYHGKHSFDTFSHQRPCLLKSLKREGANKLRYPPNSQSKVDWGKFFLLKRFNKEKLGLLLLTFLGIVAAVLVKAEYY

On to `N#CN1CC[C@H](C(=O)Nc2ncc(-c3ccccc3)s2)C1`, for which the inhibition entry in test [1] and in test [5] was “Dde” each time. Moreover, the inhibition entry in test [2], in test [3] and in test [6] was “Active” each time. Besides, in test [4], the Activity result is “Dde”.
Take `C#Cc1ccc(-c2cnc(NC(=O)[C@H]3CCN(C#N)C3)s2)cc1`: the result in test [7] was Active. Moreover, the inhibition entry in test [8], in test [2], in [3] and in [6] was “Active” in each case. Besides, the figures for the fold change (FC) (in test [9]; in test [10]; with HEK293) were above 64, above 64 and above 16, respectively.
